Reference: ChEMBL document CHEMBL1811872, “Tryptophan 2,3-dioxygenase (TDO) inhibitors. 3-(2-(pyridyl)ethenyl)indoles as potential anticancer immunomodulators” (J Med Chem, 2011)

Substrate: N[C@@H](Cc1c[nH]c2ccccc12)C(=O)O
Assay: Activity of human recombinant TDO expressed in Escherichia coli BL21 using L-tryptophan as substrate by measuring conversion of N-formylkynurenine into kynurenine per mg of protein after 30 mins by Michaelis-Menten steady state analysis
Procedure, shortened: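 Crude extract of E. coli overexpressing recombinant human TDO (~3 μg total protein) was added to prewarmed mix: 50 mM phosphate pH 7.5, 20 mM ascorbate, 10 μM methylene blue, 500 IU/mL catalase and varied L-Trp. Run at 37 °C, stopped with TCA at 2 and 4 min, then 65 °C for 30 min. Kynurenine was read at 480 nm with Ehrlich's reagent against a kynurenine standard curve; rate taken from 2–4 min.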

B1: Tryptophan 2,3-dioxygenase (Homo sapiens), P48775 (protein)
chain: MSGCPFLGNNFGYTFKKLPVEGSEEDKSQTGVNRASKGGLIYGNYLHLEKVLNAQELQSETKGNKIHDEHLFIITHQAYELWFKQILWELDSVREIFQNGHVRDERNMLKVVSRMHRVSVILKLLVQQFSILETMTALDFNDFREYLSPASGFQSLQFRLLENKIGVLQNMRVPYNRRHYRDNFKGEENELLLKSEQEKTLLELVEAWLERTPGLEPHGFNFWGKLEKNITRGLEEEFIRIQAKEESEEKEEQVAEFQKQKEVLLSLFDEKRHEHLLSKGERRLSYRALQGALMIYFYREEPRFQVPFQLLTSLMDIDSLMTKWRYNHVCMVHRMLGSKAGTGGSSGYHYLRSTVSDRYKVFVDLFNLSTYLIPRHWIPKMNPTIHKFLYTAEYCDSSYFSSDESD
Km: 167 µM | Vmax: 97 µM/s
